# According to ChEMBL document CHEMBL1123867, “Anticonvulsant O-alkyl sulfamates. 2,3:4,5-Bis-O-(1-methylethylidene)-beta-D-fructopyranose sulfamate and related compounds” (1987):
# Assays:
# Type in all cases: functional
# Mus musculus [1] = assay: Percentage block of the hind-limb tonic-extensor seizure was determined after application of an electric shock to mice for 240 min followed by 100 mg/kg intraperitoneal dose
# Procedure, shortened: (§1)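 Supramaximal electroshock: 50-mA current (60 Hz, 0.20 s) via corneal electrodes induced hind-limb tonic extension; inhibition of this component scored as activity. Mice dosed ip and/or po in aqueous solution or suspension (ca. 0.1% Tween 80, distilled water). Tested at 30, 60, 120 and 240 min (sometimes 45 min); ten mice per time point.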
# Mus musculus [2] = assay: Percentage block of the hind-limb tonic-extensor seizure was determined after application of an electric shock to mice for 120 min followed by 200 mg/kg peroral dose; details: route oral; procedure, shortened: as §1
# Mus musculus [3] = assay: Percentage block of the hind-limb tonic-extensor seizure was determined after application of an electric shock to mice for 30 min followed by 200 mg/kg peroral dose; details: route oral; procedure, shortened: as §1
# Mus musculus [4] = assay: Anticonvulsant activity following p.o. administration by standard maximal electroshock test in mice.; details: po; procedure, shortened: as §1
# Mus musculus [5] = assay: Percentage block of the hind-limb tonic-extensor seizure was determined after application of an electric shock to mice for 60 min followed by 200 mg/kg peroral dose; details: route oral
# Procedure, shortened: (§2)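 Mouse MES test: supramaximal seizure from a 50-mA current (60 Hz, 0.20-s) through corneal electrodes. […] Ten mice per time point. Compound given in aqueous solution or in suspension in ca. 0.1% Tween 80 and distilled water. Free food and water except during testing.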
# Mus musculus [6] = assay: Percentage block of the hind-limb tonic-extensor seizure was determined after application of an electric shock to mice for 30 min followed by 100 mg/kg intraperitoneal dose; procedure, shortened: as §1
# Mus musculus [7] = assay: Anticonvulsant activity by using a standard maximal electroshock test (MES) in mice, by intraperitoneal administration of the compound; Range 50-100 mg/kg; details: ip; procedure, shortened: as §1
# Mus musculus [8] = assay: Percentage block of the hind-limb tonic-extensor seizure was determined after application of an electric shock to mice for 120 min followed by 100 mg/kg intraperitoneal dose; procedure, shortened: as §1
# Mus musculus [9] = assay: Percentage block of the hind-limb tonic-extensor seizure was determined after application of an electric shock to mice for 60 min followed by 100 mg/kg intraperitoneal dose; procedure, shortened: as §1
# Mus musculus [10] = assay: Percentage block of the hind-limb tonic-extensor seizure was determined after application of an electric shock to mice for 240 min followed by 200 mg/kg peroral dose; details: route oral; procedure, shortened: as §1
# Mus musculus [11] = assay: Anticonvulsant activity was determined as percentage of block of the hind-limb tonic-extensor seizure caused by application of an electric shock to mice via corneal electrodes at 60 min by 100 mg/kg intraperitoneal dose; procedure, shortened: as §1
# Mus musculus [12] = assay: Anticonvulsant activity was determined as percentage of block of the hind-limb tonic-extensor seizure caused by application of an electric shock to mice via corneal electrodes at 60 min by 200 mg/kg peroral dose; details: route oral; procedure, shortened: as §1
# Mus musculus [13] = assay: Anticonvulsant activity was determined as percentage of block of the hind-limb tonic-extensor seizure caused by application of an electric shock to mice via corneal electrodes at 120 min by 100 mg/kg intraperitoneal dose; procedure, shortened: as §1
# Mus musculus [14] = assay: Anticonvulsant activity was determined as percentage of block of the hind-limb tonic-extensor seizure caused by application of an electric shock to mice via corneal electrodes at 30 min by 100 mg/kg intraperitoneal dose; procedure, shortened: as §1
# Mus musculus [15] = assay: Anticonvulsant activity by using a standard maximal electroshock test (MES) in mice, by intraperitoneal administration of the compound; details: ip; procedure, shortened: as §1
# Mus musculus [16] = assay: Anticonvulsant activity was determined as percentage of block of the hind-limb tonic-extensor seizure caused by application of an electric shock to mice via corneal electrodes at 240 min by 100 mg/kg intraperitoneal dose; procedure, shortened: as §1
# Mus musculus [17] = assay: Anticonvulsant activity was determined as percentage of block of the hind-limb tonic-extensor seizure caused by application of an electric shock to mice via corneal electrodes at 120 min by 200 mg/kg peroral dose; details: route oral; procedure, shortened: as §1
# Mus musculus [18] = assay: Anticonvulsant activity was determined as percentage of block of the hind-limb tonic-extensor seizure caused by application of an electric shock to mice via corneal electrodes at 240 min by 200 mg/kg peroral dose; details: route oral; procedure, shortened: as §1
# Mus musculus [19] = assay: LD50 of compound after ip administration after 24 hrs was determined
# Mus musculus [20] = assay: Percentage block of the hind-limb tonic-extensor seizure was determined after application of an electric shock to mice for 60 min followed by 50 mg/kg intraperitoneal dose; procedure, shortened: as §2
# Mus musculus [21] = assay: Neurotoxic dose ED50 after po administration in mice at 1 hrs was determined
# Procedure, shortened: (§3)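 Neurotoxicity measured in mice with the rotoreel test after oral dosing. TD50 is the neurotoxic dose ED50, read at 1 h (peak time for TD50) and at 4 h (approximate peak time for the MES ED50). Compound was given as an aqueous solution or as a suspension in about 0.1% Tween 80 in distilled water. Animals had free access to food and water except during testing.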
# Mus musculus [22] = assay: Percentage block of the hind-limb tonic-extensor seizure was determined after application of an electric shock to mice for 120 min followed by 50 mg/kg intraperitoneal dose; procedure, shortened: as §1
# Mus musculus [23] = assay: Percentage block of the hind-limb tonic-extensor seizure was determined after application of an electric shock to mice for 30 min followed by 50 mg/kg intraperitoneal dose; procedure, shortened: as §1
# Mus musculus [24] = assay: Percentage block of the hind-limb tonic-extensor seizure was determined after application of an electric shock to mice for 240 min followed by 50 mg/kg intraperitoneal dose; procedure, shortened: as §1
# Mus musculus [25] = assay: Anticonvulsant activity by using a standard maximal electroshock test (MES) in mice by intraperitoneal administration of the compound; details: ip; procedure, shortened: as §1
# Mus musculus [26] = assay: Percentage block of the hind-limb tonic-extensor seizure was determined after application of an electric shock to mice for 120 min followed by 100 mg/kg peroral dose; details: route oral; procedure, shortened: as §1
# Mus musculus [27] = assay: Percentage block of the hind-limb tonic-extensor seizure was determined after application of an electric shock to mice for 30 min followed by 100 mg/kg peroral dose; details: route oral; procedure, shortened: as §1
# Mus musculus [28] = assay: Percentage block of the hind-limb tonic-extensor seizure was determined after application of an electric shock to mice for 60 min followed by 100 mg/kg peroral dose; details: route oral; procedure, shortened: as §2
# Mus musculus [29] = assay: Percentage block of the hind-limb tonic-extensor seizure was determined after application of an electric shock to mice for 240 min followed by 100 mg/kg peroral dose; details: route oral; procedure, shortened: as §1
# Mus musculus [30] = assay: Neurotoxic dose ED50 after po administration in mice at 4 hrs was determined; procedure, shortened: as §3
structure (smiles),measurement,setting,value
CNS(=O)(=O)OC[C@@]12OC[C@H]3OC(C)(C)OC3C1OC(C)(C)O2 (stereo partly drawn),Block,Mus musculus [1],30%
same,Block,Mus musculus [2],100%
same,Block,Mus musculus [3],20%
same,ED50,Mus musculus [4],200 mg/kg
same,Block,Mus musculus [5],70%
same,Block,Mus musculus [6],30%
same,ED50,Mus musculus [7],50 mg/kg
same,Block,Mus musculus [8],80%
same,Block,Mus musculus [9],90%
same,Block,Mus musculus [10],100%
NS(=O)(=O)OCC1COC2(CCCCC2)O1 (stereo not drawn),Block,Mus musculus [11],10%
same,Block,Mus musculus [3],70%
same,ED50,Mus musculus [4],~150 mg/kg
same,Block,Mus musculus [12],30%
same,Block,Mus musculus [13],0%
same,Block,Mus musculus [14],30%
same,ED50,Mus musculus [15],169 mg/kg
same,Block,Mus musculus [16],0%
same,Block,Mus musculus [17],20%
same,Block,Mus musculus [18],10%
CC1(C)O[C@@H]2[C@@H](CO[C@@]3(COS(N)(=O)=O)OC(C)(C)O[C@@H]23)O1 [TOPIRAMATE],LD50,Mus musculus [19],> 1000 mg/kg
same,Block,Mus musculus [20],60%
same,TD50,Mus musculus [21],407 mg/kg
same,ED50,Mus musculus [4],61 mg/kg
same,Block,Mus musculus [22],70%
same,Block,Mus musculus [23],20%
same,Block,Mus musculus [24],50%
same,ED50,Mus musculus [25],64 mg/kg
same,Block,Mus musculus [26],80%
same,Block,Mus musculus [27],40%
same,Block,Mus musculus [28],80%
same,Block,Mus musculus [29],100%
same,TD50,Mus musculus [30],1100 mg/kg
